APJ ag: agonists of human APJ apelin receptor. CHO-K1 APJ PathHunter beta-arrestin, luminescence; 0% DMSO wells, 100% apelin. AID 2520. P35414. activation, % at 20 µM. 330,000 compounds, 0.11% hits;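 active = activation more than six SD over the plate average, tested at 20 µM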;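 note: 0% = DMSO alone and 100% = apelin-13 at 10 nM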
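Material: CHO-K1 APJ beta-arrestin complementation cell line; Input: cell density 1000 per well; Incubation: compound stimulation 90 min at 25 °C, detection 60 min; Signal: luminescence from split beta-galactosidase complementation, Galacton Star/Emerald II substrate; Controls: DMSO-only wells as negative, 10 nM Apelin-13 as positive control.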
APJ antag: APJ receptor antagonism. P35414. CHO-K1 APJ beta-arrestin complementation, luminescence. inhibition, % at 20 µM. 330,000 compounds, 0.32% hits. AID 2521;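 active = inhibition above about 40% at 20 µM, limit read from the data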;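 note: cells challenged with 10 nM apelin-13 agonist together with compound; plate controls were apelin-13 plus DMSO wells for no effect and DMSO wells lacking apelin-13 for full effect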
CCR6 antagonist: CCR6 (human) receptor antagonism | P51684 | inhibition, % at 20 µM | AID 493098 | 340,000 compounds, 0.49% hits | CHO-K1 CCR6 PathHunter beta-arrestin, luminescence, CCL20-stimulated;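 active = compounds whose inhibition of the agonist-driven luminescence signal at 20 µM reaches about 50%, limit read from the data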;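 note: cells stimulated with CCL20 at 14 nM final; plate controls were DMSO with CCL20 for no effect and DMSO without agonist for full effect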
EBI2 antag: blocks human EBI2 receptor beta-arrestin signaling; P32249; EBI2 beta-arrestin recruitment, luminescence, 7a,25-OHC stimulated; inhibition, % at 5 µM; 360,000 compounds, 0.81% hits; in the data active = inhibition above about 38%;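 note: enzyme fragment complementation signal reports receptor beta-arrestin coupling in cells; 0% = agonist plus DMSO wells and 100% = wells without agonist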
CXCR6 inh: CXCR6 (human) receptor inhibition. inhibition, % at 20 µM. 360,000 compounds, 0.36% hits. CHO-K1 PathHunter CXCR6 beta-arrestin, luminescence. AID 602244. O00574; in the data active = inhibition above about 34%, passing the limit was not always enough;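 note: antagonist mode with CXCL16 agonist at 10 nM final; 0% = 10 nM CXCL16 with DMSO and 100% = unstimulated wells without agonist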
Target sequence (O00574 whole entry, looked up): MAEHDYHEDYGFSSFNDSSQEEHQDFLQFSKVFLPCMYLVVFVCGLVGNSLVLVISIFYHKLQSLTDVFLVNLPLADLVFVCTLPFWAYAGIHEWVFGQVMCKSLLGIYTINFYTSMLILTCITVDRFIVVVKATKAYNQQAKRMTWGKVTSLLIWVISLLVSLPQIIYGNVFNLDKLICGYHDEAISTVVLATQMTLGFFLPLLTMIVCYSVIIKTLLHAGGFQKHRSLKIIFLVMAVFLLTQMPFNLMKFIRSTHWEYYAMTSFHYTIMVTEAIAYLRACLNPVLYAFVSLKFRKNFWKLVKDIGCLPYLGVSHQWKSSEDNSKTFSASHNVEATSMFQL
hiPSC survival: enhancers of human iPSC single-cell survival. 360,000 compounds, 0.044% hits. AID 602274. survival enhancement, % at 20 µM. hiPSC single-cell survival, ATPlite luminescence; 100% = ROCK inhibitor wells, 0% = DMSO; in the data active = survival enhancement above about 18%;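 note: cells exposed to compounds for 16 hours before the ATP read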
APJ antag conf: confirmation of human APJ apelin receptor antagonists | shares compounds with APJ antag | APJ beta-arrestin recruitment, luminescence, antagonist mode | inhibition, % at 20 µM | 950 compounds, 66% hits | AID 2766; in the data active = inhibition above about 50%
* marks the source's active call; other numbers are inactive results; x = no result given. In the library only some 1.5% were active in any assay of this set; here they are far more common.

SMILES	APJ ag	APJ antag	CCR6 antagonist	EBI2 antag	CXCR6 inh	hiPSC survival	APJ antag conf
O=S(=O)(O)c1cccc(N=Nc2c(O)ccc3ccccc23)c1	-5	49*	43	0	28	0	58*
CCOC(=O)N1CCN(c2ncnc3c2[nH]c2ccc(F)cc23)CC1	8	-7	11	4	-13	5	x
CCN(CC)c1nc(C)c(C(=S)Nc2cc([N+](=O)[O-])ccc2Cl)s1	-11	40*	57*	16	42*	0	100*
Cc1ccc(NC(=O)CCNS(=O)(=O)c2ccc3c(c2)CCC(=O)N3)c(Br)c1	-2	41*	4	0	-1	0	-8
CSc1cccc(N=C2C(=O)Nc3ccccc32)c1	-10	45*	54*	-1	34	0	110*
S=C(Nc1ccccc1)Nc1ccccn1	x	x	x	-2	5	-2	x
CC(Sc1nnc(C2CC2)n1C1CC1)C(=O)NC1(C#N)CCCCC1 (stereo not drawn)	-5	0	-14	-5	0	0	x
CN(C)CC(=O)c1ccc(-c2ccccc2)cc1	-11	46*	30	0	9	1	73*
COCCN(CCOC)C(=O)C1CCN(c2ccc(S(=O)(=O)N3CCOCC3)cc2[N+](=O)[O-])CC1	-9	8	4	-4	11	0	x
CCNC(=S)NNc1nnc(-c2ccccc2)c(-c2ccccc2)n1	-8	49*	32	4	3	0	90*
CCc1nc2ccc(C(=O)Nc3cccc(OC)c3)cn2c1N(CC)Cc1cccc(Br)c1	x	x	x	13	13	-1	x
Cc1ccnc2nc(C(=O)Nc3cc(Cl)ccc3N3CCOCC3)nn12	-6	57*	8	8	0	2	21
Nc1ccc(C(=O)C(=O)c2ccc(N)cc2)cc1	-3	4	11	1	2	0	x
CCc1ccc(N2CC(C(=O)Nc3nnc(CC)s3)CC2=O)cc1 (stereo not drawn)	-2	62*	3	-2	-7	0	25
COc1cc(/C=C2\SC(=S)N(N(C)c3ccccc3)C2=O)ccc1O	-11	56*	14	0	3	1	95*
CCOC(=O)CNc1nc(C(C)(C)C)nc2c1nnn2Cc1ccccc1	2	4	-1	6	-3	-1	x
Nc1nc(-c2ccccc2)nc2nonc12	x	x	x	-9	7	2	x
COc1ccc2c(c1)C(=O)[C@H](O)[C@@H](c1ccc(OC)c(Br)c1)O2	-21	58*	62*	x	x	x	103*
C/C(=N/Nc1ccc([N+](=O)[O-])cc1)c1ccc(C)cc1C	-2	18	25	18	2	-2	x
CC(C)C(C)NC(=O)COn1nnc2ccc(S(=O)(=O)N3CCOCC3)cc21 (stereo not drawn)	-3	2	-2	-4	-7	1	x
CC(C)C[C@@H](CN1CCCC1CN1C(=S)NC[C@@H]1Cc1ccccc1)N1C[C@H](Cc2ccccc2)N(CCc2ccccc2)C1=S (stereo partly drawn)	x	x	x	12	-6	-2	x
O=C(Nc1c(C(=O)N2CCCCC2)cnn1-c1ccccc1)c1ccccc1F	1	62*	-5	-7	6	0	-17
COC(=O)c1cc(NC(=O)c2cc3ccccc3o2)cc(C(=O)OC)c1	1	-23	10	5	11	-1	x
O=C(CNC1CCCCCC1)c1cccs1	-11	67*	33	-2	1	-1	48
COc1ccc(C2=CC(=O)C[C@H](c3ccc(OC)c(OC)c3)C2)cc1	-2	15	12	33	0	2	x
SMILES	APJ ag	APJ antag	CCR6 antagonist	EBI2 antag	CXCR6 inh	hiPSC survival	APJ antag conf
O=C(N/N=C\c1ccc([N+](=O)[O-])o1)c1cncc(Br)c1	3	42*	18	7	-11	-1	22
Cn1nnc(NC(=S)NC(=O)c2cccc3ccccc23)n1	-10	51*	35	-1	36	0	86*
COc1cc(/C=C/c2ccc3cccc(O)c3n2)cc(Br)c1OC	-6	21	34	10	23	0	x
CC1(C)Oc2ccc3ccc(=O)oc3c2/C(=C/NNC(N)=O)C1=O	-10	50*	71*	8	35	0	62*
CCC[N+](CC#Cc1ccccc1)(CCC)CC(=O)c1ccc(Cl)cc1	-11	60*	43	9	15	-2	53*
COc1cccc(N2CC(C)Cn3c2nc2c3c(=O)n(CCN3CCOCC3)c(=O)n2C)c1 (stereo not drawn)	-6	42*	-11	4	18	-2	62*
COC(=O)c1cc(=O)n(Cc2ccc(F)cc2)c(=NCc2ccc(F)cc2)s1	-2	8	0	40	-9	-2	x
CC(=O)c1ccc(N2CCN(C(=O)/C=C/c3cccs3)CC2)cc1	-4	-10	6	15	-2	0	x
O=[N+]([O-])c1cccc(/C=N/Nc2nc(NCc3ccccc3)nc(N3CCOCC3)n2)c1O	-10	76*	107*	76*	95*	2	124*
COc1ccc2ccc(=O)oc2c1CC(=O)C(C)C	0	0	-5	-1	5	2	x
O=C1NN(c2ccccc2)C(=O)/C1=C\c1ccc(-c2cc([N+](=O)[O-])ccc2O)o1	-11	46*	62*	17	43*	0	93*
Nc1c(Br)cc2c(c1Br)C(O)c1ccccc1-2 (stereo not drawn)	x	x	1	11	0	-2	x
[O-]/C(=C(\C(=S)Nc1ccccc1F)[n+]1ccccc1)c1ccc(OC(F)F)cc1	-9	48*	19	-8	-2	0	22
CN(CCCC(=O)O)c1ccc(N=Nc2ccc([N+](=O)[O-])cc2)cc1	-10	46*	65*	6	56*	0	89*
CC(C(=O)OCC(=O)c1cccc([N+](=O)[O-])c1)N1C(=O)C2C3CCC(C3)C2C1=O (stereo not drawn)	-9	58*	55*	6	-1	-2	53*
CCOc1ccc(N2C(=O)CC(Sc3nc(C)cc(C)n3)C2=O)cc1 (stereo not drawn)	1	1	-3	-9	4	6	x
